CHO parental Ca: signal in parental CHO cells, OX1R antagonist counter-screen; parental CHO-K1, ATP-induced calcium, Fluo-8 fluorescence; inhibition, % at 5.6 µM; actives 0.63% (n = 330,000); AID 463079;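 active = inhibition above that plate's mean sample inhibition plus 3 SD, cut at about 26% in these data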;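 also: 0% = ATP-challenged DMSO wells and 100% = DMSO wells without ATP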
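Assay system – parental CHO cells · Reagent – ATP stimulus · Detection – intracellular calcium via Fluo-8 no-wash fluorescent dye · Evaluation – percent inhibition of ATP-evoked calcium rise, normalized to controls · Controls – ATP wells versus no-ATP DMSO wells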
GPR7 antagonist: human neuropeptides B/W receptor 1 antagonism. actives 1.1% (n = 290,000). inhibition, % at 4.4 µM. P48145. GPR7-expressing cells, fluorescence antagonist assay; in the data active = inhibition above about 16%, passing the limit was not always enough;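 also: cells stimulated with the agonist NPW; 0% = agonist with vehicle and 100% = vehicle without agonist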
Target sequence (P48145 whole entry, looked up): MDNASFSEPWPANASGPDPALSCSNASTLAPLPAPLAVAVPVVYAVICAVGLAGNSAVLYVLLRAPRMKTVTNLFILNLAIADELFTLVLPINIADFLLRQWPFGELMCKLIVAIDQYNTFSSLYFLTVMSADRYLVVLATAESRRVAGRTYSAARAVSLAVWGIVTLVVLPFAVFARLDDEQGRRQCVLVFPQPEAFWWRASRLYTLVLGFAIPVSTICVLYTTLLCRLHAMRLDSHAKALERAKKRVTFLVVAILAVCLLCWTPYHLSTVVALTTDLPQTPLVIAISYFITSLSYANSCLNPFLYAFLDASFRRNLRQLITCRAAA
TAAR1 ag: agonists of human TAAR1. Q96RJ0. CHO RD-HGA16 TAAR1, Fluo-8 calcium fluorescence; vehicle wells 0%, saturating PEA agonist 100%. activation, % at 3 µM. actives 0.99% (n = 360,000). AID 624467;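 active = activation above the mean activation of all test compounds in the run plus 3 SD, cut at about 38% in these data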
Target sequence (Q96RJ0 whole entry, looked up): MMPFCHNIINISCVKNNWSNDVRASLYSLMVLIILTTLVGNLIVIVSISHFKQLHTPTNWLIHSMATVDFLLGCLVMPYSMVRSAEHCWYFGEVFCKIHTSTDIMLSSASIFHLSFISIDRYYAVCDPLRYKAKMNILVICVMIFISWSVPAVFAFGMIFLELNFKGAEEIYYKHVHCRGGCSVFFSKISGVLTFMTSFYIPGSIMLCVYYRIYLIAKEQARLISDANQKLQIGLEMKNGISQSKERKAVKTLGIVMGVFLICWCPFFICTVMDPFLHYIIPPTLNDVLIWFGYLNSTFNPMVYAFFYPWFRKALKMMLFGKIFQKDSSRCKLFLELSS
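Repeats: no replicates (n 1) | Material: CHO-derived RD-HGA16 cells with stable Gα16 and human TAAR1 | Technique: Kinetic Fluo-8 calcium fluorescence | Schedule: 17-24 h seeding, 75 min 37 °C dye, 30 min RT | Evaluation: % activation from peak over basal fluorescence ratio, DMSO-to-PEA scaled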
OX1R antag-1: antagonists of human orexin 1 receptor; CHO/OX1R cells, Fluo-8 calcium fluorescence, orexin A; inhibition, % at 5 µM; actives 0.43% (n = 330,000); AID 434989;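 active = inhibition above its plate's threshold, mean inhibition of all tested compounds on the plate plus 3 SD, cut at about 37% in these data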;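 also: 0% = orexin A challenge wells and 100% = SB-334867-A antagonist wells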
TAAR1 antag: antagonists of human TAAR1. CHO RD-HGA16 TAAR1, Fluo-8 calcium fluorescence, antagonist. inhibition, % at 3 µM. actives 1.5% (n = 360,000). Q96RJ0;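 active = inhibition above a per-plate cutoff, the mean inhibition of test compounds on that plate plus 3 SD, cut at about 49% in these data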;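 also: 0% = DMSO plus EC80 beta-PEA response and 100% = DMSO alone without agonist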
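Test system: RD-HGA16 CHO cells with stable hTAAR1 and Gα16 / Probe or stimulus: EC80 β-phenethylamine stimulus / Times: seeding 17-24 h prior, 75-min 37 °C, 30-min RT dye loading / Detection: Fluo-8 calcium-sensitive fluorescence / Read-out basis: % inhibition scaled between DMSO and EC80 PEA controls / Repeats: singlicate, one well per test compound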
OX1R antag-2: blocks the human orexin 1 receptor; O43613; OX1R-expressing cells, FRET antagonist read-out; inhibition, % at 6.6 µM; actives 1.8% (n = 330,000); AID 485270; in the data active = inhibition mostly above about 38%, no sharp cut-off; inactive = mostly below about 40%;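 also: 0% = agonist challenge alone and 100% = reference antagonist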
nonsel antag count: counter-screen for TAAR1 antagonists: nonselective antagonists. shares compounds with TAAR1 antag. actives 77% (n = 2,400). counterscreen cell line, calcium fluorescence, antagonist mode. AID 651780. inhibition, % at 3 µM; in the data active = inhibition above about 22%;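 also: CHO-Ga16 host cells stimulated with ATP at an EC80 level; 0% = agonist EC80 plus vehicle and 100% = vehicle without agonist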
TAAR1 antag conf: confirmation of human TAAR1 antagonists; shares compounds with TAAR1 antag; TAAR1-expressing cells, fluorescence antagonist read-out; inhibition, % at 3 µM; actives 40% (n = 2,400); AID 651785; in the data active = inhibition above about 49%;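 also: CHO-Ga16 host cells challenged with agonist PEA near its EC80; 0% = agonist at EC80 plus vehicle and 100% = vehicle with no agonist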
Ga16 ag counter: nonselective Ga16 agonism, counter-screen; actives 18% (n = 2,400); shares compounds with TAAR1 antag; Ga16-expressing cells, calcium fluorescence, agonist counterscreen; activation, % at 3 µM; in the data active = activation above about 12%;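 also: 0% = vehicle wells and 100% = saturating stimulus response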
TAAR1 ag count: activates human TAAR1 in antagonist counter-screen; shares compounds with TAAR1 antag; hTAAR1 cell line, fluorescence activation, agonist mode; activation, % at 3 µM; actives 2% (n = 2,400); AID 651955; in the data active = activation above about 37%;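 also: CHO cells stably expressing TAAR1 with calcium dye readout; 0% = DMSO vehicle and 100% = full agonist response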
An asterisk follows results filed as active; . = no result shown. Shown are actives, neighbours in structure and some others; about 4.5% of the full set was active somewhere.

SMILES	CHO parental Ca	GPR7 antagonist	TAAR1 ag	OX1R antag-1	TAAR1 antag	OX1R antag-2	nonsel antag count	TAAR1 antag conf	Ga16 ag counter	TAAR1 ag count
CC(=O)Nc1sc(N/N=C/c2ccc(C)cc2)nc1-c1ccc(C)cc1	-9	-8	2	-39	53*	5	4	11	4	10
CC(C)Cn1c(N)c(C(=O)CSc2ccccc2)c(=O)n(C)c1=O	15	-6	21	13	66*	15	49*	65*	16*	14
COc1ccc(CNC(=O)CN(C)S(=O)(=O)c2ccc(Cl)cc2)cc1	-13	-6	5	-7	-10	25	.	.	.	.
Cc1c(C(=O)N2CC3(CC(c4cccc(NC(=O)[C@H]5CCC(=O)N5)c4)=NO3)C[C@@H]2C(N)=O)cc([N+](=O)[O-])cc1[N+](=O)[O-] (stereo partly drawn)	-7	.	2	2	11	58	.	.	.	.
COc1cccc(/C=C(/C(=O)OCC(N)=O)c2ccccc2)c1	-14	-13	10	-8	105*	-1	1	-2	2	5
O=C(NCc1ccc(F)cc1)c1cccc2c1C(=O)c1ccc(N3CCOCC3)cc1S2(=O)=O	-18	.	36	-17	55*	6	27*	45	9	7
CCc1ccccc1S(=O)(=O)Cc1ccc(C(=O)N2CCN(c3ccccc3OC)CC2)o1	-15	5	17	-13	72*	13	29*	50*	18*	38*
CN1CCN(c2ccccc2NC(=O)c2ccc(OCc3ccccc3)cc2)CC1	-16	4	12	-20	16	7	.	.	.	.
COc1cc(NC(=O)COc2ccccc2Cl)ccc1NC(=O)c1cccs1	-6	-16	8	-13	57*	28	24*	43	5	6
CCCc1c(-c2ccccc2Br)ncn1Cc1ccccc1OC	.	.	2	.	10	.	.	.	.	.
c1ccc(-c2ccccc2C2Cc3nnccc3CN2)cc1 (stereo not drawn)	.	.	2	.	-31	.	.	.	.	.
CC(C)(C)c1cc(C(=O)N/N=C/c2ccc(-c3ccccc3[N+](=O)[O-])o2)n[nH]1	-5	-8	5	-3	63*	42	27*	53*	7	3
C[C@@H]1C(c2cccc(Cl)c2)=NN(c2ccc(Br)cc2)[C@H]1C(=O)N1CCOC1=O	-10	.	.	7	.	0	.	.	.	.
CCOC(=O)c1c(Nc2ccc(OC)cc2)n[nH]c1C	.	.	-2	.	-1	.	.	.	.	.
CCn1cc(C(=O)NCC2CCCO2)c(=O)c2cc(S(=O)(=O)N(C)C3CCCCC3)ccc21 (stereo not drawn)	-5	-11	10	-16	52*	14	20	38	6	5
CCCCc1nc(NCCNC(=O)c2ccccc2)c(C#N)c2c1CSC(C)(C)C2	-22	-5	15	-35	68*	7	30*	52*	7	6
Cc1ccccc1NC(=O)CSc1nnc(-c2ccccc2)n1-c1ccccc1	-20	6	3	-35	-8	26	.	.	.	.
COc1ccccc1OCCNC(=O)CN1C(=O)NC2(CCCC2)C1=O	.	.	1	.	-19	.	.	.	.	.
Cc1cccc(C(=O)Nc2ccc(C(=O)/C=C/c3cccnc3)cc2)c1	-7	15	18	-16	60*	22	33*	54*	13*	9
Fc1ccc2cnc(-c3ccccc3)c(-c3ccc(C(F)(F)F)cc3)c2c1	-40	.	0	-14	63*	-1	9	37	4	-1
Cn1nnnc1SCCNCc1ccccc1F	-6	4	5	-12	24	12	.	.	.	.
COc1cc(C2CC(=O)c3c([nH]c(C(=O)OCCOC(C)C)c3C)C2)cc(OC)c1OC (stereo not drawn)	31*	18*	9	-1	64*	19	35*	45	12*	13
C[C@@H]1CN([C@H](C)CO)C(=O)c2c(c3ccccc3n2C)-c2ccccc2CO[C@@H]1CN(C)C(=O)CCN(C)C	.	.	0	.	-17	.	.	.	.	.
COc1cccc(NC(=O)CN(C)C(=O)c2cc(-c3cccc(Br)c3)nc3ccccc23)c1	11	.	10	-13	79*	18	39*	47	7	4
Cc1ccccc1NS(=O)(=O)c1nnc(NC(=O)c2ccc(Cl)cc2)s1	3	2	6	10	14	39	.	.	.	.
SMILES	CHO parental Ca	GPR7 antagonist	TAAR1 ag	OX1R antag-1	TAAR1 antag	OX1R antag-2	nonsel antag count	TAAR1 antag conf	Ga16 ag counter	TAAR1 ag count
Fc1ccc(-c2nc3c4ccccc4ccn3c2Cc2cccc(Cl)c2)cc1	.	.	7	.	-5	.	.	.	.	.
O=C(NCCO)c1cccc(Nc2nc(-c3ccccc3)c3cc(Cl)ccc3n2)c1	-16	-20	10	-25	49*	10	30*	37	5	14
COC(=O)c1c(NC(=O)C2c3ccccc3Oc3ccccc32)sc(C)c1C	-9	7	1	-27	-19	12	.	.	.	.
CC(Sc1nc2ncc(Cl)cc2[nH]1)C(=O)Nc1ccc(C(N)=O)cc1 (stereo not drawn)	-7	.	2	-6	-7	10	.	.	.	.
COC(=O)[C@]12C[C@H](CC(=O)NCCC(C)C)C(=O)N(CCC3=CCCCC3)C1=C[C@H](COCc1ccccc1)O[C@@H]2C	.	.	0	.	-16	.	.	.	.	.
O=S(=O)(/N=C(/Nc1ccc(Cl)c(S(=O)(=O)N2CCOCC2)c1)c1ccc(F)cc1)c1ccccc1	-11	-7	15	-14	71*	36	33*	57*	11	14
C=CCCC(=O)N1C[C@H]2CON(C)[C@H]2C[C@H]1c1ccc(Br)cc1	.	.	0	.	0	.	.	.	.	.
O=C(O)C(Cc1ccccc1)N1C(=O)C=CC1=O (stereo not drawn)	.	.	2	.	9	.	.	.	.	.
O=C1C2C(c3ccccc3)(C(=O)N1c1ccc(Cl)cc1)C2(c1ccccc1)c1ccccc1 (stereo not drawn)	-20	-6	3	-43	62*	21	16	35	4	13
O=C1C2CCCCN2C(=O)N1CCN1CCN(c2ccc([N+](=O)[O-])cc2)CC1 (stereo not drawn)	-11	-13	1	-16	-6	39	.	.	.	.
COc1cc(-c2csc(N3CCOCC3)n2)cc(OC)c1OC	-10	2	6	-20	9	22	.	.	.	.
O=C(NCCc1c[nH]c2ccccc12)/C(=C\c1cccnc1)NC(=O)c1ccccc1Br	-23	-4	16	-27	63*	23	31*	53*	8	7
